# How the values were obtained:
# Type in all cases: functional
# Streptococcus pneumoniae [1] = test: Antimicrobial activity against drug-resistant Streptococcus pneumoniae isolate 3413 after 30 passages with Telithromycin measured after 10 antibiotic-free subculture by multi-step resistance selection technique
# Summary of the method: (§1)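 Mutants selected by daily broth passage in subinhibitory drug in cation-adjusted Mueller-Hinton broth with 5% lysed horse blood. Stability was tested by 10 daily passages on blood agar without antibiotic, then macrodilution MIC.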
# Streptococcus pneumoniae [2] = test: Antimicrobial activity against drug-resistant Streptococcus pneumoniae isolate 1077 after 29 passages with azithromycin measured after 10 antibiotic-free subculture by multi-step resistance selection technique; summary of the method: as §1
# Streptococcus pneumoniae [3] = test: Antimicrobial activity against drug-resistant Streptococcus pneumoniae isolate 1635 after 14 passages with clindamycin measured after 10 antibiotic-free subculture by multi-step resistance selection technique
# Streptococcus pneumoniae [4] = test: Antimicrobial activity against drug-resistant Streptococcus pneumoniae isolate 3243 after 41 passages with clarithromycin measured after 10 antibiotic-free subculture by multi-step resistance selection technique
# Streptococcus pneumoniae [5] = test: Antimicrobial activity against drug-resistant Streptococcus pneumoniae isolate 2527 after 20 passages with azithromycin measured after 10 antibiotic-free subculture by multi-step resistance selection technique; summary of the method: as §1
# Streptococcus pneumoniae [6] = test: Antimicrobial activity against drug-resistant Streptococcus pneumoniae isolate 3274 after 48 passages with Telithromycin measured after 10 antibiotic-free subculture by multi-step resistance selection technique; summary of the method: as §1
# Streptococcus pneumoniae [7] = test: Antimicrobial activity against drug-resistant Streptococcus pneumoniae isolate 24 after 14 passages with Telithromycin measured after 10 antibiotic-free subculture by multi-step resistance selection technique; summary of the method: as §1
# Streptococcus pneumoniae [8] = test: Antimicrobial activity against drug-resistant Streptococcus pneumoniae isolate 3676 after 44 passages with clarithromycin measured after 10 antibiotic-free subculture by multi-step resistance selection technique
# Streptococcus pneumoniae [9] = test: Antimicrobial activity against drug-resistant Streptococcus pneumoniae isolate 3009 by NCCLS M7-A7 method
# Streptococcus pneumoniae [10] = test: Antimicrobial activity against drug-resistant Streptococcus pneumoniae isolate 3243 after 29 passages with Telithromycin measured after 10 antibiotic-free subculture by multi-step resistance selection technique; summary of the method: as §1
# Streptococcus pneumoniae [11] = test: Antimicrobial activity against drug-resistant Streptococcus pneumoniae isolate 1077 after 15 passages with Telithromycin measured after 10 antibiotic-free subculture by multi-step resistance selection technique; summary of the method: as §1
# Streptococcus pneumoniae [12] = test: Antimicrobial activity against drug-resistant Streptococcus pneumoniae isolate 3676 after 14 passages with Telithromycin measured after 10 antibiotic-free subculture by multi-step resistance selection technique
# Streptococcus pneumoniae [13] = test: Antimicrobial activity against drug-resistant Streptococcus pneumoniae isolate 3274 by NCCLS M7-A7 method
# Streptococcus pneumoniae [14] = test: Antimicrobial activity against drug-resistant Streptococcus pneumoniae isolate 2527 by NCCLS M7-A7 method
# Streptococcus pneumoniae [15] = test: Antimicrobial activity against drug-resistant Streptococcus pneumoniae isolate 3243 after 33 passages by multi-step resistance selection technique
# Summary of the method: (§2)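 Daily serial passage in subinhibitory drug levels in 1 ml cation-adjusted Mueller-Hinton broth with 5% lysed horse blood; fresh broth for tigecycline. Each day, 10 μl were taken from the tube one to two dilutions below the MIC whose turbidity matched the growth control, and used to set the next MIC. […] MIC by macrodilution.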
# Streptococcus pneumoniae [16] = test: Antimicrobial activity against drug-resistant Streptococcus pneumoniae isolate 1077 after 29 passages by multi-step resistance selection technique; summary of the method: as §2
# Streptococcus pneumoniae [17] = test: Antimicrobial activity against drug-resistant Streptococcus pneumoniae isolate 3009 after 21 passages with gemifloxacin measured after 10 antibiotic-free subculture by multi-step resistance selection technique; summary of the method: as §1
# Streptococcus pneumoniae [18] = test: Antimicrobial activity against drug-resistant Streptococcus pneumoniae isolate 1635 by NCCLS M7-A7 method
# Streptococcus pneumoniae [19] = test: Antimicrobial activity against drug-resistant Streptococcus pneumoniae isolate 3274 after 50 passages by multi-step resistance selection technique
# Summary of the method: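 Daily serial passage in subinhibitory drug levels in 1 ml cation-adjusted Mueller-Hinton broth with 5% lysed horse blood; fresh broth for tigecycline. Each day, 10 μl were taken from the tube one to two dilutions below the MIC whose turbidity matched the growth control, and used to set the next MIC. MIC by macrodilution.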
# Streptococcus pneumoniae [20] = test: Antimicrobial activity against drug-resistant Streptococcus pneumoniae isolate 1076 by NCCLS M7-A7 method
# Streptococcus pneumoniae [21] = test: Antimicrobial activity against drug-resistant Streptococcus pneumoniae isolate 1077 after 49 passages with clindamycin measured after 10 antibiotic-free subculture by multi-step resistance selection technique
# Streptococcus pneumoniae [22] = test: Antimicrobial activity against drug-resistant Streptococcus pneumoniae isolate 3665 after 38 passages with moxifloxacin measured after 10 antibiotic-free subculture by multi-step resistance selection technique
# Streptococcus pneumoniae [23] = test: Antimicrobial activity against drug-resistant Streptococcus pneumoniae isolate 2527 after 14 passages with gemifloxacin measured after 10 antibiotic-free subculture by multi-step resistance selection technique; summary of the method: as §1
# Streptococcus pneumoniae [24] = test: Antimicrobial activity against drug-resistant Streptococcus pneumoniae isolate 3243 after 33 passages with azithromycin measured after 10 antibiotic-free subculture by multi-step resistance selection technique; summary of the method: as §1
# Streptococcus pneumoniae [25] = test: Antimicrobial activity against drug-resistant Streptococcus pneumoniae isolate 3413 by NCCLS M7-A7 method
# Streptococcus pneumoniae [26] = test: Antimicrobial activity against drug-resistant Streptococcus pneumoniae isolate 1076 after 14 passages with Telithromycin measured after 10 antibiotic-free subculture by multi-step resistance selection technique; summary of the method: as §1
# Streptococcus pneumoniae [27] = test: Antimicrobial activity against drug-resistant Streptococcus pneumoniae isolate 3676 after 50 passages by multi-step resistance selection technique
# Summary of the method: (§3)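 Daily serial passage in broth at subinhibitory drug levels: 1 ml cation-adjusted Mueller-Hinton broth with 5% lysed horse blood; fresh broth for tigecycline. Each day 10 μl inoculum taken from the tube one to two dilutions below MIC matching growth-control turbidity, used to set next MIC. Continued until ≥8-fold MIC rise, minimum 14, maximum 50 passages; MIC read by macrodilution.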
# Streptococcus pneumoniae [28] = test: Antimicrobial activity against drug-resistant Streptococcus pneumoniae isolate 1635 after 49 passages with clarithromycin measured after 10 antibiotic-free subculture by multi-step resistance selection technique
# Streptococcus pneumoniae [29] = test: Antimicrobial activity against drug-resistant Streptococcus pneumoniae isolate 1635 after 14 passages by multi-step resistance selection technique; summary of the method: as §2
# Streptococcus pneumoniae [30] = test: Antimicrobial activity against drug-resistant Streptococcus pneumoniae isolate 1077 by NCCLS M7-A7 method
# Streptococcus pneumoniae [31] = test: Antimicrobial activity against drug-resistant Streptococcus pneumoniae isolate 3009 after 19 passages with moxifloxacin measured after 10 antibiotic-free subculture by multi-step resistance selection technique; summary of the method: as §1
# Streptococcus pneumoniae [32] = test: Antimicrobial activity against drug-resistant Streptococcus pneumoniae isolate 3676 by NCCLS M7-A7 method
# Streptococcus pneumoniae [33] = test: Antimicrobial activity against drug-resistant Streptococcus pneumoniae isolate 3665 by NCCLS M7-A7 method
# Streptococcus pneumoniae [34] = test: Antimicrobial activity against drug-resistant Streptococcus pneumoniae isolate 24 by NCCLS M7-A7 method
# Streptococcus pneumoniae [35] = test: Antimicrobial activity against drug-resistant Streptococcus pneumoniae isolate 3665 after 26 passages with clarithromycin measured after 10 antibiotic-free subculture by multi-step resistance selection technique
# Streptococcus pneumoniae [36] = test: Antimicrobial activity against drug-resistant Streptococcus pneumoniae isolate 3009 after 18 passages with levofloxacin measured after 10 antibiotic-free subculture by multi-step resistance selection technique; summary of the method: as §1
# Streptococcus pneumoniae [37] = test: Antimicrobial activity against drug-resistant Streptococcus pneumoniae isolate 3665 after 14 passages with Telithromycin measured after 10 antibiotic-free subculture by multi-step resistance selection technique
# Streptococcus pneumoniae [38] = test: Antimicrobial activity against drug-resistant Streptococcus pneumoniae isolate 1635 after 14 passages with azithromycin measured after 10 antibiotic-free subculture by multi-step resistance selection technique; summary of the method: as §1
# Streptococcus pneumoniae [39] = test: Antimicrobial activity against drug-resistant Streptococcus pneumoniae isolate 3665 after 50 passages by multi-step resistance selection technique; summary of the method: as §3
# Streptococcus pneumoniae [40] = test: Antimicrobial activity against drug-resistant Streptococcus pneumoniae isolate 24 after 50 passages with moxifloxacin measured after 10 antibiotic-free subculture by multi-step resistance selection technique; summary of the method: as §1
# Streptococcus pneumoniae [41] = test: Antimicrobial activity against drug-resistant Streptococcus pneumoniae isolate 3243 by NCCLS M7-A7 method
# Streptococcus pneumoniae [42] = test: Antimicrobial activity against drug-resistant Streptococcus pneumoniae isolate 37 by NCCLS M7-A7 method
# Streptococcus pneumoniae [43] = test: Antimicrobial activity against drug-resistant Streptococcus pneumoniae isolate 37 after 14 passages with Telithromycin measured after 10 antibiotic-free subculture by multi-step resistance selection technique
# Streptococcus pneumoniae [44] = test: Antimicrobial activity against drug-resistant Streptococcus pneumoniae isolate 2527 after 20 passages by multi-step resistance selection technique
# Streptococcus pneumoniae [45] = test: Antimicrobial activity against drug-resistant Streptococcus pneumoniae isolate 3243 after 20 passages with moxifloxacin measured after 10 antibiotic-free subculture by multi-step resistance selection technique; summary of the method: as §1
# Streptococcus pneumoniae [46] = test: Antimicrobial activity against drug-resistant Streptococcus pneumoniae isolate 3676 after 50 passages with moxifloxacin measured after 10 antibiotic-free subculture by multi-step resistance selection technique
# Streptococcus pneumoniae [47] = test: Antimicrobial activity against drug-resistant Streptococcus pneumoniae isolate 1076 after 35 passages with moxifloxacin measured after 10 antibiotic-free subculture by multi-step resistance selection technique; summary of the method: as §1
# Streptococcus pneumoniae [48] = test: Antimicrobial activity against drug-resistant Streptococcus pneumoniae isolate 3009 after 25 passages with clarithromycin measured after 10 antibiotic-free subculture by multi-step resistance selection technique
compound,measurement,setting,value
CC[C@H]1OC(=O)[C@H](C)[C@@H](O[C@H]2C[C@@](C)(OC)[C@@H](O)[C@H](C)O2)[C@H](C)[C@@H](O[C@@H]2O[C@H](C)C[C@H](N(C)C)[C@H]2O)[C@](C)(O)C[C@@H](C)CN(C)[C@H](C)[C@@H](O)[C@]1(C)O [AZITHROMYCIN],MIC,Streptococcus pneumoniae [1],> 64 µg/mL
same,MIC,Streptococcus pneumoniae [2],> 64 µg/mL
same,MIC,Streptococcus pneumoniae [3],4 µg/mL
same,MIC,Streptococcus pneumoniae [4],1 µg/mL
same,MIC,Streptococcus pneumoniae [5],4 µg/mL
same,MIC,Streptococcus pneumoniae [6],1 µg/mL
same,MIC,Streptococcus pneumoniae [7],> 64 µg/mL
same,MIC,Streptococcus pneumoniae [8],16 µg/mL
same,MIC,Streptococcus pneumoniae [9],> 64 µg/mL
same,MIC,Streptococcus pneumoniae [10],> 64 µg/mL
same,MIC,Streptococcus pneumoniae [11],> 64 µg/mL
same,MIC,Streptococcus pneumoniae [12],2 µg/mL
same,MIC,Streptococcus pneumoniae [13],0.008 µg/mL
same,MIC,Streptococcus pneumoniae [14],0.016 µg/mL
same,MIC,Streptococcus pneumoniae [15],0.25 µg/mL
same,MIC,Streptococcus pneumoniae [16],> 64 µg/mL
same,MIC,Streptococcus pneumoniae [17],> 64 µg/mL
same,MIC,Streptococcus pneumoniae [18],2 µg/mL
same,MIC,Streptococcus pneumoniae [19],0.008 µg/mL
same,MIC,Streptococcus pneumoniae [20],> 64 µg/mL
same,MIC,Streptococcus pneumoniae [21],> 64 µg/mL
same,MIC,Streptococcus pneumoniae [22],8 µg/mL
same,MIC,Streptococcus pneumoniae [23],0.03 µg/mL
same,MIC,Streptococcus pneumoniae [24],0.5 µg/mL
same,MIC,Streptococcus pneumoniae [25],> 64 µg/mL
same,MIC,Streptococcus pneumoniae [26],> 64 µg/mL
same,MIC,Streptococcus pneumoniae [27],8 µg/mL
same,MIC,Streptococcus pneumoniae [28],> 64 µg/mL
same,MIC,Streptococcus pneumoniae [29],> 64 µg/mL
same,MIC,Streptococcus pneumoniae [30],0.03 µg/mL
same,MIC,Streptococcus pneumoniae [31],> 64 µg/mL
same,MIC,Streptococcus pneumoniae [32],4 µg/mL
same,MIC,Streptococcus pneumoniae [33],8 µg/mL
same,MIC,Streptococcus pneumoniae [34],> 64 µg/mL
same,MIC,Streptococcus pneumoniae [35],8 µg/mL
same,MIC,Streptococcus pneumoniae [36],> 64 µg/mL
same,MIC,Streptococcus pneumoniae [37],4 µg/mL
same,MIC,Streptococcus pneumoniae [38],> 64 µg/mL
same,MIC,Streptococcus pneumoniae [39],16 µg/mL
same,MIC,Streptococcus pneumoniae [40],> 64 µg/mL
same,MIC,Streptococcus pneumoniae [41],0.03 µg/mL
same,MIC,Streptococcus pneumoniae [42],> 64 µg/mL
same,MIC,Streptococcus pneumoniae [43],> 64 µg/mL
same,MIC,Streptococcus pneumoniae [44],4 µg/mL
same,MIC,Streptococcus pneumoniae [45],0.016 µg/mL
same,MIC,Streptococcus pneumoniae [46],4 µg/mL
same,MIC,Streptococcus pneumoniae [47],> 64 µg/mL
same,MIC,Streptococcus pneumoniae [48],> 64 µg/mL

# — ChEMBL document CHEMBL1151428, “Capability of 11 antipneumococcal antibiotics to select for resistance by multistep and single-step methodologies” (2007)
